Laboratory results taken from ChEMBL document CHEMBL5260824, “9-Deazapurines as Broad-Spectrum Inhibitors of the ABC Transport Proteins P-Glycoprotein, Multidrug Resistance-Associated Protein 1, and Breast Cancer Resistance Protein” (J Med Chem, 2017).

Experiments:
[1] = Reversal of drug resistance in human A2780 ADR cells expressing P-gp; format: functional, cell-based
Summary of the method: (§1)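 Cells seeded per well (A2780/ADR 8,000; H69AR 20,000; MDCK II BCRP 3,000) with test compound at 1, 10 or 100 µM solutions added before cells. Daunorubicin (P-gp, MRP1) or SN-38 (BCRP) added to final 10 nM–10 µM. 72 h at 37 °C, then MTT viability read at 570 nm. GI50 from variable-slope nonlinear fits, compared with parental lines; three independent experiments in duplicate.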

H69AR [2] = assay: Reversal of drug resistance in human NCI-H69AR cells expressing MRP1; format: functional, cell-based; summary of the method: as §1
H69AR [3] = assay: Reversal of Daunorubicin resistance in human NCI-H69AR cells assessed as Daunorubicin GI50 at 0.1 uM measured for 72 hrs by MTT assay; format: functional
Summary of the method: (§2)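 Reversal assay: resistant lines (A2780/ADR, H69AR, MDCK II BCRP) and parental lines seeded as for MTT assay with modulator solutions of 1, 10 and 100 µM added (final 0.1, 1, 10 µM) and daunorubicin (P-gp, MRP1) or SN-38 (BCRP) at final 10 nM–10 µM. 72 h, MTT read-out; GI50 by variable-slope fit. Resistance factor = resistant/sensitive GI50; potentiation factor = GI50 without/with modulator.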

[4] = Reversal of SN-38 resistance in dog MDCK-II-BCRP cells assessed as SN-38 GI50 at 0.1 uM measured for 72 hrs by MTT assay; format: functional; settings: Canis lupus familiaris; summary of the method: as §2
[5] = Reversal of Daunorubicin resistance in human A2780 ADR cells assessed as Daunorubicin GI50 at 1 uM measured for 72 hrs by MTT assay; format: functional; summary of the method: as §2
H69AR [6] = assay: Reversal of Daunorubicin resistance in human NCI-H69AR cells assessed as Daunorubicin GI50 at 1 uM measured for 72 hrs by MTT assay; format: functional; summary of the method: as §2
[7] = Reversal of SN-38 resistance in dog MDCK-II-BCRP cells assessed as SN-38 GI50 at 1 uM measured for 72 hrs by MTT assay; format: functional; settings: Canis lupus familiaris; summary of the method: as §2
H69AR [8] = assay: Reversal of Daunorubicin resistance in human NCI-H69AR cells assessed as Daunorubicin GI50 at 10 uM measured for 72 hrs by MTT assay; format: functional; summary of the method: as §2
[9] = target: Multidrug resistance-associated protein 1 (Homo sapiens, UniProt P33527); assay: Inhibition of MRP1 in human NCI-H69AR cells incubated for 180 mins in presence of daunorubicin by flow cytometry analysis; format: cell-based
Summary of the method: (§3)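 H69AR cells (doxorubicin-selected small cell lung cancer, RPMI-1640/20% FBS), about 60,000 per well, preincubated 15 min with compound (100 nM–100 µM added solutions, in unsupplemented medium), then daunorubicin (30 µM solution added); steady state after 180 min, 37 °C, 5% CO2. Cells resuspended; flow cytometry, 488 nm excitation, FL3 (≥670 nm). Reference inhibitor 75 at 10 µM = 100%; Imax relative to it.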

P-gp (ABCB1) = P-gp (ABCB1) (Homo sapiens, UniProt P08183); assay: Inhibition of P-gp (unknown origin) at 10 uM incubated for 30 mins by calcein AM analysis relative to control; settings: probe calcein AM
Summary of the method: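 A2780/ADR cells (doxorubicin-selected, P-gp overexpressing), about 30,000 per well in Krebs-HEPES buffer pH 7.4, incubated 30 min at 37 °C with compound (100 nM–100 µM added solutions). Calcein AM (3.125 µM solution added) then fluorescence read every 60 s at 37 °C, ex 485/em 520 nm; slope over minutes 5–30 plotted vs log concentration. Cyclosporine A 10 µM = 100% inhibition, buffer = 0%.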

MRP1 = MRP1 (Homo sapiens, UniProt P33527); assay: Inhibition of MRP1 in human NCI-H69AR cells at 10 uM incubated for 180 mins in presence of daunorubicin by flow cytometry analysis relative to control; format: cell-based; settings: probe daunorubicin; summary of the method: as §3
[10] = Antiproliferative activity against human A2780 ADR cells assessed as reduction in cell viability measured for 72 hrs bt MTT assay; format: functional
A2780 = assay: Antiproliferative activity against human A2780 cells assessed as reduction in cell viability measured for 72 hrs bt MTT assay; format: functional
H69AR [11] = assay: Antiproliferative activity against human NCI-H69AR cells assessed as reduction in cell viability measured for 72 hrs bt MTT assay; format: functional
BCRP (ABCG2) = assay: Therapeutic index, ratio of GI50 for antiproliferative activity against dog MDCK-II-BCRP cells to IC50 for inhibition of BCRP (unknown origin) expressed in dog MDCK-II cells; format: toxicity, cell-based
Summary of the method: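 Ratio of MTT-assay GI50 to transport-inhibition IC50, both in the resistant line. GI50 comes from 72 h exposure at 37 °C to dilutions up to 1000 µM, with medium as 100% and 10% DMSO as 0% viability. IC50 comes from calcein AM (A2780/ADR), daunorubicin (H69AR) or pheophorbide A (MDCK II BCRP) accumulation.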

[12] = Inhibition of daunorubicin sensitive human A2780 ADR cells expressing P-gp measured for 72 hrs by MTT assay; format: functional; summary of the method: as §2
[13] = Potentiation factor, ratio of GI50 for daunorubicin resistant human A2780 ADR cells expressing P-gp cells to GI50 for reversal of daunorubicin resistance in human A2780 ADR cells assessed as daunorubicin GI50 at 1 uM by MTT assay (reference value: 1 uM); format: functional; summary of the method: as §2
[14] = Potentiation factor, ratio of GI50 for daunorubicin resistant human A2780 ADR cells expressing P-gp cells to GI50 for reversal of daunorubicin resistance in human A2780 ADR cells assessed as daunorubicin GI50 at 10 uM (reference value: 1 uM); format: functional; summary of the method: as §2
H69AR [15] = assay: Potentiation factor, ratio of GI50 for daunorubicin resistant human NCI-H69AR cells expressing MRP1 cells to GI50 for reversal of daunorubicin resistance in human NCI-H69AR cells assessed as daunorubicin GI50 at 0.1 uM (reference value: 1 uM); format: functional; summary of the method: as §2
H69AR [16] = assay: Potentiation factor, ratio of GI50 for daunorubicin resistant human NCI-H69AR cells expressing MRP1 cells to GI50 for reversal of daunorubicin resistance in human NCI-H69AR cells assessed as daunorubicin GI50 at 1 uM (reference value: 1 uM); format: functional; summary of the method: as §2
[17] = Potentiation factor, ratio of GI50 for SN-38 resistant dog MDCK-II-BCRP cells expressing BCRP cells to GI50 for reversal of SN-38 resistance in dog MDCK-II-BCRP cells assessed as SN-38 GI50 at 1 uM (reference value: 1 uM); format: functional, Canis lupus familiaris; summary of the method: as §2
H69AR [18] = assay: Sensitization of human NCI-H69AR cells expressing MRP1 assessed as maximal sensitivity at 10 uM relative to control; format: functional
Summary of the method: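 Resistant lines were exposed to daunorubicin (A2780/ADR, H69AR) or SN-38 (MDCK II BCRP) over 10 nM–10 µM final, with or without modulator, for 72 h. Viability was read by MTT. Potentiation factor is GI50 without modulator over GI50 with modulator. Maximal sensitization is pf at 10 µM divided by the native resistance factor, in percent.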

Chain of Multidrug resistance-associated protein 1 (P33527 whole entry): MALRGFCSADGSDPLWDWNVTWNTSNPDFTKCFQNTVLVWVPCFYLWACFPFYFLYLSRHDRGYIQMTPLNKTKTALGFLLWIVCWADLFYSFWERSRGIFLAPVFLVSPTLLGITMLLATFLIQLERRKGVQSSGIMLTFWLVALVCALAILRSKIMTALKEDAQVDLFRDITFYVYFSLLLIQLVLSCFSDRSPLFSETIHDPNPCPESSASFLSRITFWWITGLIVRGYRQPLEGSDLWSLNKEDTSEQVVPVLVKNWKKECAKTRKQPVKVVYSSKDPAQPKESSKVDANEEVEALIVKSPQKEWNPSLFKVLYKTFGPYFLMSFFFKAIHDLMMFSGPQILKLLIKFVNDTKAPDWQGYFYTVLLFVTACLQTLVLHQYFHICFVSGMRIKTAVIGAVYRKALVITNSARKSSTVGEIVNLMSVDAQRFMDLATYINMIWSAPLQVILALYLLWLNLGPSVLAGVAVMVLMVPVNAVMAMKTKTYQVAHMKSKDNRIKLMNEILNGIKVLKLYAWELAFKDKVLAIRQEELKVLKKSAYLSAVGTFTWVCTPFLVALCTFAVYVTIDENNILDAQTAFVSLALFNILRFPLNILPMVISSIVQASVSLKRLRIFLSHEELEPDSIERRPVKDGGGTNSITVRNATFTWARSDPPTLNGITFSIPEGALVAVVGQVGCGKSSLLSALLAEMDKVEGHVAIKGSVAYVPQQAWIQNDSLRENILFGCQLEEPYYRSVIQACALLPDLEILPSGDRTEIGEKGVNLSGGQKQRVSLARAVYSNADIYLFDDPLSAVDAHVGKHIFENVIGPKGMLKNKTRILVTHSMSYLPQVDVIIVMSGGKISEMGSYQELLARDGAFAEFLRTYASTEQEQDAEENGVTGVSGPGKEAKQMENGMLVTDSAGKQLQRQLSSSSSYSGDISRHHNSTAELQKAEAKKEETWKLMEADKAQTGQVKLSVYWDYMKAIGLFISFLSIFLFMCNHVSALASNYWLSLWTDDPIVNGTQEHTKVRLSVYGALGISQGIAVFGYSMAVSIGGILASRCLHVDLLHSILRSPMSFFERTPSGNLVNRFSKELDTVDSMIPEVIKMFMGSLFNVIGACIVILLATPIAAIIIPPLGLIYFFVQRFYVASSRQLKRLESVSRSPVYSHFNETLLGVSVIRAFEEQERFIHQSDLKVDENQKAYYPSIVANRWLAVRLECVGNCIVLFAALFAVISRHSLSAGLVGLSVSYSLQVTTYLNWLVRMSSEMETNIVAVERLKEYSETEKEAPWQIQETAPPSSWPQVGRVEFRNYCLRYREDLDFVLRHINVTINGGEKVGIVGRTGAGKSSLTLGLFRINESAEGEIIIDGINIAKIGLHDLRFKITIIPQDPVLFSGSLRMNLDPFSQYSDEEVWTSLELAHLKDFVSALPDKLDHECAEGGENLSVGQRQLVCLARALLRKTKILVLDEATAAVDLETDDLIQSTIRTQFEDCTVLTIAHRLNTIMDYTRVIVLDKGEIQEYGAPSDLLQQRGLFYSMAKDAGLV
Chain of MRP1 (P33527 whole entry): as above
Chain of P-gp (ABCB1) (P08183 whole entry): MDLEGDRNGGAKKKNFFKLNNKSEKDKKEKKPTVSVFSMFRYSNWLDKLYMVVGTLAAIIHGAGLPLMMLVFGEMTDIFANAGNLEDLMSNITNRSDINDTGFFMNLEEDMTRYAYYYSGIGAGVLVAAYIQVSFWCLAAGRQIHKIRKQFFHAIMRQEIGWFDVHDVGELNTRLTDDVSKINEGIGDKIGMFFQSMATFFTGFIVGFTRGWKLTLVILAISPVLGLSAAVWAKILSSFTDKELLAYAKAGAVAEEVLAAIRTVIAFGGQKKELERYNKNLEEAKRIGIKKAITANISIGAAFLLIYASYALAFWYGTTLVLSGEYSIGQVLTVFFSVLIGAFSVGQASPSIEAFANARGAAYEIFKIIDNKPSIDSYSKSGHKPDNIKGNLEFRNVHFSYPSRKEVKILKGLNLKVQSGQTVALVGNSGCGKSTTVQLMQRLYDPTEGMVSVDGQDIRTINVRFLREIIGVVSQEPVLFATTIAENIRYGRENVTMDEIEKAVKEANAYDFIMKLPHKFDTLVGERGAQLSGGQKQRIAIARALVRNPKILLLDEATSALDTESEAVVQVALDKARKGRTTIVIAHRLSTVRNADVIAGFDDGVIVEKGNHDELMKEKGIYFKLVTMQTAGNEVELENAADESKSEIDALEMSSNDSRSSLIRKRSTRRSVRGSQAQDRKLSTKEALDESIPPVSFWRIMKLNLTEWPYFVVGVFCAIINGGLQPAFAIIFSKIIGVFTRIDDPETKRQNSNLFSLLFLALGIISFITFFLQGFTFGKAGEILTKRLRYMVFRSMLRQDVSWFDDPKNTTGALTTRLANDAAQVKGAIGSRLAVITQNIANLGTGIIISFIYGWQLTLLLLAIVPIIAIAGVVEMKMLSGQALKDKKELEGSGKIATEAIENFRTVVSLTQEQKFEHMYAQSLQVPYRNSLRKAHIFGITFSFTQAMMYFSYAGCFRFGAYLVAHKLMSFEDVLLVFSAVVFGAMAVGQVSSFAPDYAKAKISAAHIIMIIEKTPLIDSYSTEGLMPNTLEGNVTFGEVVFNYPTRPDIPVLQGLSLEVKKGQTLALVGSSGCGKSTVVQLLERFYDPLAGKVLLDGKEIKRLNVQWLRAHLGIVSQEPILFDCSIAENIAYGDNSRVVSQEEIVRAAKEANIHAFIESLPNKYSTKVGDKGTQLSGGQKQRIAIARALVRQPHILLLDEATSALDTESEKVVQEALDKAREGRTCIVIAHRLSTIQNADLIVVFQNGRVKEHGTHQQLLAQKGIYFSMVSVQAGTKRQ

EC50 [1]: 563 nM
EC50 (H69AR [2]): 959 nM
IC50 [9]: 501 nM
inhibition at 0.5 h, 10 µM (P-gp (ABCB1)): > 25%
inhibition at 3 h, 10 µM (MRP1): > 25%
GI50 (A2780): 6360 nM
SMILES: N#Cc1cn(CCCc2ccccc2)c2c(N3CCN(CCc4c[nH]c5ccccc45)CC3)ncnc12
GI50 (H69AR [3]): 2100 nM
GI50 [4]: 916 nM
GI50 [5]: 58 nM
GI50 (H69AR [6]): 1170 nM
GI50 [7]: 211 nM
GI50 (H69AR [8]): 445 nM
GI50 [10]: 13700 nM
GI50 (H69AR [11]): 152000 nM
selectivity ratio (BCRP (ABCG2)): 14
GI50 [12]: 10 nM
RatioGI50 [13]: 9.8
RatioGI50 [14]: 13
PF (H69AR [15]): 1.8
PF (H69AR [16]): 3.3
PF [17]: 8.1
Activity (H69AR [18]): 81%
